Reference: ChEMBL document CHEMBL1144887, “Indanylidenes. 1. Design and synthesis of (E)-2-(4,6-difluoro-1-indanylidene)acetamide, a potent, centrally acting muscle relaxant with antiinflammatory and analgesic activity” (J Med Chem, 2003)

Key:
Type in all cases: functional
[1] = system: Rattus norvegicus; assay: Antiinflammatory activity in cells by Carrageenan pleurisy assay by oral administration at 20 mg/kg.
Method in brief: (§1)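 Rat carrageenan pleurisy, 3 h. Single oral dose of 20 mg/kg, with separate read-outs for pleural cell counts and edema as percent inhibition. Each compound tested two or three times; average variation approximately 10%.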

[2] = system: Rattus norvegicus; assay: Percent inhibition for analgesic activity by trypsin-induced hyperalgesia assay at 20 mg/kg by oral administration in rats.
Method in brief: (§2)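 Rat trypsin-induced hyperalgesia (mild analgesia). Percent inhibition at a single oral dose of 20 mg/kg. Each compound tested two or three times; average variation approximately 5%.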

[3] = species on record: Mus musculus; assay: Ratio of rotarod to Straub-tail activity, which indicates the dose exhibiting muscle relaxant activity versus that producing sedation.
Method in brief: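 Ratio of rotorod ED50 (po) to Straub tail ED50 (po), both measured in mice with oral dosing. Indicates separation between the muscle-relaxant dose and the sedating dose.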

[4] = system: Rattus norvegicus; assay: Effective dose required for analgesic activity by trypsin-induced hyperalgesia assay at 20 mg/kg by oral administration in rats
Method in brief: (§3)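 Rat trypsin-induced hyperalgesia (mild analgesia) with oral dosing. ED50 reported in mg/kg po. Each compound tested two or three times; average variation approximately 5%.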

[5] = system: Mus musculus; assay: Effective dose required for muscle relaxation by oral administration in mouse using Straub-tail (ST) assay.
Method in brief: (§4)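 Mouse morphine-induced Straub tail assay, scoring inhibition of sacro-coccygeus dorsalis contraction. Dosed ip or po, generally at a minimum of three doses with N = 6 animals per dose group.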

[6] = system: Mus musculus; assay: (§5) Percent effect profile muscle relaxation at 100 mg/kg by intraperitoneal administration in mouse using Straub-tail (ST) assay; conditions: ip
Method in brief: (§6)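 Mouse morphine-induced Straub tail assay, scoring inhibition of sacro-coccygeus dorsalis contraction. Single ip dose of 100 mg/kg; percent effect reported. Compounds above 50% inhibition were then tested orally.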

[7] = system: Rattus norvegicus; assay: Antiinflammatory activity in edema by Carrageenan pleurisy assay by oral administration at 20 mg/kg.; method in brief: as §1
[8] = system: Mus musculus; assay: Sedation caused by oral administration was estimated using rotarod (RR) assay.
Method in brief: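 Mouse rotorod test for sedation, oral dosing, generally at a minimum of three doses with N = 6 animals per dose group.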

[9] = system: Mus musculus; assay: as §5; conditions: ip; method in brief: as §6; remark: listed apart in the source
[10] = system: Rattus norvegicus; assay: Percent inhibition for analgesic activity by trypsin-induced hyperalgesia assay at 20 mg/kg by oral administration in rats; method in brief: as §2
[11] = system: Mus musculus; assay: Effective dose required for muscle relaxation by intraperitoneal administration in mouse using Straub-tail (ST) assay; conditions: for ED50: ip; method in brief: as §4
[12] = Effective dose required to produce analgesic activity in the trypsin hyperalgesia assay by oral administration; method in brief: as §3
[13] = Effective dose required to produce analgesic activity in the phalanges algesia assay by oral administration
[14] = Effective dose required to produce analgesic activity in the adjuvant arthritis hyperalgesia assay by oral administration
[15] = system: Rattus norvegicus; assay: Antiinflammatory activity in edema by Carrageenan pleurisy assay by oral administration
Method in brief: (§7)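 Rat carrageenan pleurisy, 3 h. Compounds given orally, with separate read-outs for pleural cell counts and edema. ED50 reported in mg/kg po. Each compound tested two or three times; average variation approximately 10%.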

[16] = system: Rattus norvegicus; assay: Antiinflammatory activity in cells using Carrageenan pleurisy assay by oral administration; method in brief: as §7
[17] = system: Rattus norvegicus; assay: Antiinflammatory activity in cells by Carrageenan pleurisy assay by oral administration at 20 mg/kg; method in brief: as §1
[18] = system: Rattus norvegicus; assay: Antiinflammatory activity in edema by Carrageenan pleurisy assay by oral administration at 20 mg/kg; method in brief: as §1

| SMILES | inhibition in vivo at 20 mg/kg [1] [%] | inhibition in vivo at 20 mg/kg [2] [%] | Ratio [3] | ED50 [4] [mg/kg] | ED50 [5] [mg/kg] | inhibition in vivo at 100 mg/kg [6] [%] | inhibition in vivo at 20 mg/kg [7] [%] | ED50 [8] [mg/kg] | inhibition in vivo at 100 mg/kg [9] [%] | inhibition in vivo at 20 mg/kg [10] [%] | ED50 [16] [mg/kg] | further results |
| --- | --- | --- | --- | --- | --- | --- | --- | --- | --- | --- | --- | --- |
| NC(=O)/C=C1\CCc2cc(F)cc(F)c21 | 54 | 93 | 1.8 | 10 | 44 | 100 | 55 | 81 |  |  |  |  |
| CC(C)NC(=O)/C=C1\CCc2ccc(F)cc21 | 45 | 83 |  | 9 | 96 |  | 71 | > 100 | 100 |  |  |  |
| NC(=O)CC1CCc2c(F)cc(F)cc21 (stereo unspecified) |  |  |  |  |  | 50 |  |  |  | 11 |  |  |
| O=C(/C=C/c1cccc(F)c1)NC1CC1 [CINFLUMIDE] | < 20 | < 20 | 1.2 |  | 156 |  | < 20 | 189 |  |  |  | ED50 [11]: 63 mg/kg |
| COc1ccc2c3c1O[C@H]1[C@@H](O)C=C[C@H]4[C@@H](C2)N(C)CC[C@@]341 [CODEINE] |  |  |  |  |  |  |  |  |  |  |  | ED50 [12]: 33 mg/kg; ED50 [13]: 27 mg/kg; ED50 [14]: 25 mg/kg |
| CN(C)C(=O)/C=C1\CCc2ccc(F)cc21 |  | 88 |  | 5 | > 100 |  |  |  | 100 |  | 16 | ED50 [15]: 12 mg/kg |
| NC(=O)/C=C1\CCc2ccc(F)cc21 |  | 14 | 1.6 | 16 | 56 |  |  | 90 |  | 60 | 21 | ED50 [15]: 20 mg/kg; ED50 [11]: 22 mg/kg |
| CNC(=O)/C=C1\CCc2c(F)cc(F)cc21 |  |  |  | 13 | 45 |  |  |  | 100 | 65 |  |  |
| CNC(=O)/C=C1\CCc2ccc(F)cc21 | 45 | 58 |  | 25 |  | 50 | 38 |  |  |  |  |  |
| O=C(/C=C1\CCc2c(F)cccc21)NC1CC1 |  |  |  |  | 126 |  |  |  | 100 |  |  | inhibition in vivo at 20 mg/kg [17]: 29%; inhibition in vivo at 20 mg/kg [18]: 18% |
| NC(=O)/C=C1\CCc2cc(F)c(F)cc21 |  |  | 1.3 | 19 | 64 |  |  | 82 | 100 | 62 | 13 | ED50 [15]: 17 mg/kg |
| Cc1cccc2c1CC/C2=C\C(N)=O | 15 | 25 |  |  | > 100 |  | 13 |  |  |  |  | Inhibition [11]: 100% |
| NC(=O)/C=C1\CCc2cc(Cl)ccc21 | 30 | 42 |  | 30 |  | 0 | 29 |  |  |  |  |  |
| NC(=O)/C=C1\CCc2c(F)ccc(F)c21 | 67 | 83 | 1.6 | 8 | 56 |  | 67 | 89 | 100 |  |  |  |
| C/C(=C\C(=O)NC1CC1)c1cccc(F)c1 |  |  | 0.6 |  | 122 |  |  | 71 |  |  |  | ED50 [11]: 46 mg/kg |
| O=C(/C=C1\CCc2ccc(F)cc21)NC1CCC1 | 4 |  |  |  | > 100 | 100 | 0 |  |  | 17 |  |  |
| Cc1cccc2c1/C(=C/C(N)=O)CC2 |  |  | 0.7 |  | 82 |  |  | 56 | 100 | 12 |  |  |
| O=C(/C=C1\CCc2ccc(F)cc21)NCc1ccccc1 |  |  |  |  |  | 17 |  |  |  | 8 | 16 | ED50 [15]: 8 mg/kg |
| O=C(/C=C1\CCc2ccc(F)cc21)Nc1ccccc1 |  |  |  |  |  | 83 |  |  |  |  | 8 |  |
| NC(=O)/C=C1\CCc2c(F)cccc21 | 40 | 68 |  | 13 | > 100 | 63 | 34 |  |  |  |  |  |
| NC(=O)/C=C1\CCc2ccc(Cl)cc21 |  |  | 2 |  | 98 |  |  | 221 |  |  | 27 | ED50 [15]: 33 mg/kg; ED50 [11]: 40 mg/kg |
| CNC(=O)/C=C1\CCc2cc(F)c(F)cc21 |  | 100 |  | 9 | 96 |  |  |  | 100 |  | 18 | ED50 [15]: 11 mg/kg |
| NC(=O)/C=C1/CCc2ccccc21 |  |  |  |  |  |  |  |  |  |  |  | ED50 [11]: 44 mg/kg |
| O=C(/C=C1\CCc2ccccc21)NC1CC1 |  |  | 1.6 |  | 150 |  |  | 235 |  |  |  | ED50 [11]: 71 mg/kg |
| O=C(/C=C1\CCc2c(F)cc(F)cc21)NCCO |  |  |  |  | 100 | 83 |  |  |  | 27 |  |  |
| O=C(/C=C1\CCc2ccc(F)cc21)NC1CCCC1 |  |  |  |  |  | 0 |  |  |  | 6 | 14 | ED50 [15]: 11 mg/kg |
